Source: ChEMBL document CHEMBL4689842, “EUbOPEN Chemogenomics Library wave 1” (2021)

Test system: HEK-293T
Test: Multiplex assay against HEK293T;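 for Population Tubulin-Different-Phenotype (%): share of the cells with healthy nuclei that show this phenotype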
Assay type: toxicity, cell-based
Settings: human
How it was run: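 Imaging took place on a CQ1 microscope at 37°C and 5% CO2 once compound had been added to live cells stained at seeding with Hoechst33342, BioTracker Green Microtubule Cytoskeleton Dye, MitoTracker Red and Annexin V Alexa Fluor 680. CellPathfinder machine-learning gating classed cells as Hoechst high-intensity objects or normal cells, classed normal cells as having healthy, pyknosed or fragmented nuclei, and classed pyknosed cells as mitotic or apoptotic. Tubulin, mitochondrial-mass and membrane-permeability phenotypes are per cents of the healthy-nucleus cells.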

[1] = 12 h, 1 µM, compound concentration 1 uM, replicate 1
[2] = 12 h, 1 µM, compound concentration 1 uM, replicate 2
[3] = 12 h, 10 µM, compound concentration 10 uM, replicate 1
[4] = 12 h, 10 µM, compound concentration 10 uM, replicate 2
[5] = 24 h, 1 µM, compound concentration 1 uM, replicate 1
[6] = 24 h, 1 µM, compound concentration 1 uM, replicate 2
[7] = 24 h, 10 µM, compound concentration 10 uM, replicate 1
[8] = 24 h, 10 µM, compound concentration 10 uM, replicate 2

With C=CCn1c(=O)c2cnc(Nc3ccc(N4CCN(C)CC4)cc3)nc2n1-c1cccc(C(C)(C)O)n1 [ADAVOSERTIB] the “Population Apoptotic (%)” value [1] was 16%, the “Population Fragmented Nuclei (%)” value [1] was 23% and the “Population Healthy Nuclei (%)” value [1] was 36%. For the same molecule, the “Population Hoechst High Intensity Objects (%)” value [1] was 14%, the “Population Membrane Permeable-Phenotype (%)” value [1] was 4% and the “Population Mitochondria Different-Phenotype (%)” value [1] was 3%. The “Population Mitotic Cells (%)” value [1] was 83%, the “Population Normal (%)” value [1] was 85% and the “Population Pyknosed Nuclei (%)” value [1] was 39%. The “Population Tubulin-Different-Phenotype (%)” value [1] was 2%, the “Total Cell Count” value [1] was 606 and the “Population Apoptotic (%)” value [2] was 13%. For the same molecule, the “Population Fragmented Nuclei (%)” value [2] was 7%, the “Population Healthy Nuclei (%)” value [2] was 62% and the “Population Hoechst High Intensity Objects (%)” value [2] was 3%. For the same molecule, the “Population Membrane Permeable-Phenotype (%)” value [2] was 3%, the “Population Mitochondria Different-Phenotype (%)” value [2] was 16% and the “Population Mitotic Cells (%)” value [2] was 86%. The “Population Normal (%)” value [2] was 96%, the “Population Pyknosed Nuclei (%)” value [2] was 30% and the “Population Tubulin-Different-Phenotype (%)” value [2] was 15%. For the same molecule, the “Total Cell Count” value [2] was 1183, the “Population Apoptotic (%)” value [3] was 12% and the “Population Fragmented Nuclei (%)” value [3] was 20%. For the same molecule, the “Population Healthy Nuclei (%)” value [3] was 22%, the “Population Hoechst High Intensity Objects (%)” value [3] was 17% and the “Population Membrane Permeable-Phenotype (%)” value [3] was 16%. The “Population Mitochondria Different-Phenotype (%)” value [3] was 16%, the “Population Mitotic Cells (%)” value [3] was 87% and the “Population Normal (%)” value [3] was 82%. The “Population Pyknosed Nuclei (%)” value [3] was 56%, the “Population Tubulin-Different-Phenotype (%)” value [3] was 47% and the “Total Cell Count” value [3] was 637. For the same molecule, the “Population Apoptotic (%)” value [4] was 9%, the “Population Fragmented Nuclei (%)” value [4] was 15% and the “Population Healthy Nuclei (%)” value [4] was 27%. For the same molecule, the “Population Hoechst High Intensity Objects (%)” value [4] was 2%, the “Population Membrane Permeable-Phenotype (%)” value [4] was 4% and the “Population Mitochondria Different-Phenotype (%)” value [4] was 32%. For the same molecule, the “Population Mitotic Cells (%)” value [4] was 90%, the “Population Normal (%)” value [4] was 97% and the “Population Tubulin-Different-Phenotype (%)” value [4] was 70%. The “Total Cell Count” value [4] was 1182, the “Population Apoptotic (%)” value [5] was 17% and the “Population Fragmented Nuclei (%)” value [5] was 22%. The “Population Healthy Nuclei (%)” value [5] was 46%, the “Population Hoechst High Intensity Objects (%)” value [5] was 9% and the “Population Membrane Permeable-Phenotype (%)” value [5] was 6%. The “Population Mitochondria Different-Phenotype (%)” value [5] was 5%, the “Population Mitotic Cells (%)” value [5] was 82% and the “Population Normal (%)” value [5] was 90%. The “Population Pyknosed Nuclei (%)” value [5] was 30%, the “Population Tubulin-Different-Phenotype (%)” value [5] was 6% and the “Total Cell Count” value [5] was 590. The “Population Apoptotic (%)” value [6] was 16%, the “Population Fragmented Nuclei (%)” value [6] was 7% and the “Population Healthy Nuclei (%)” value [6] was 58%. The “Population Hoechst High Intensity Objects (%)” value [6] was 4%, the “Population Membrane Permeable-Phenotype (%)” value [6] was 5% and the “Population Mitochondria Different-Phenotype (%)” value [6] was 14%. For the same molecule, the “Population Mitotic Cells (%)” value [6] was 83%, the “Population Normal (%)” value [6] was 95% and the “Population Pyknosed Nuclei (%)” value [6] was 33%. For the same molecule, the “Population Tubulin-Different-Phenotype (%)” value [6] was 32%, the “Total Cell Count” value [6] was 1164 and the “Population Apoptotic (%)” value [7] was 21%. The “Population Fragmented Nuclei (%)” value [7] was 27%, the “Population Healthy Nuclei (%)” value [7] was 26% and the “Population Hoechst High Intensity Objects (%)” value [7] was 18%. For the same molecule, the “Population Membrane Permeable-Phenotype (%)” value [7] was 12%, the “Population Mitochondria Different-Phenotype (%)” value [7] was 32% and the “Population Mitotic Cells (%)” value [7] was 78%. The “Population Normal (%)” value [7] was 81%, the “Population Pyknosed Nuclei (%)” value [7] was 46% and the “Population Tubulin-Different-Phenotype (%)” value [7] was 56%. For the same molecule, the “Total Cell Count” value [7] was 609, the “Population Apoptotic (%)” value [8] was 20% and the “Population Fragmented Nuclei (%)” value [8] was 15%. For the same molecule, the “Population Healthy Nuclei (%)” value [8] was 39%, the “Population Hoechst High Intensity Objects (%)” value [8] was 3% and the “Population Membrane Permeable-Phenotype (%)” value [8] was 3%. The “Population Mitochondria Different-Phenotype (%)” value [8] was 53%, the “Population Mitotic Cells (%)” value [8] was 79% and the “Population Normal (%)” value [8] was 96%. The “Population Pyknosed Nuclei (%)” value [8] was 44%, the “Population Tubulin-Different-Phenotype (%)” value [8] was 80% and the “Total Cell Count” value [8] was 1042.

In the case of CCCS(=O)(=O)Nc1ccc(F)c(C(=O)c2c[nH]c3ncc(Cl)cc23)c1F [PLX-4720], the “Population Apoptotic (%)” value [1] is reported as 13%, the “Population Fragmented Nuclei (%)” value [1] is reported as 16% and the “Population Healthy Nuclei (%)” value [1] is reported as 62%. The “Population Hoechst High Intensity Objects (%)” value [1] was 11%, the “Population Membrane Permeable-Phenotype (%)” value [1] was 6% and the “Population Mitochondria Different-Phenotype (%)” value [1] was 4%. The “Population Mitotic Cells (%)” value [1] was 86%, the “Population Normal (%)” value [1] was 88% and the “Population Pyknosed Nuclei (%)” value [1] was 20%. For the same molecule, the “Population Tubulin-Different-Phenotype (%)” value [1] was 8%, the “Total Cell Count” value [1] was 675 and the “Population Apoptotic (%)” value [2] was 6%. For the same molecule, the “Population Fragmented Nuclei (%)” value [2] was 7%, the “Population Healthy Nuclei (%)” value [2] was 87% and the “Population Hoechst High Intensity Objects (%)” value [2] was 2%. For the same molecule, the “Population Membrane Permeable-Phenotype (%)” value [2] was 2%, the “Population Mitochondria Different-Phenotype (%)” value [2] was 10% and the “Population Mitotic Cells (%)” value [2] was 93%. The “Population Normal (%)” value [2] was 97%, the “Population Pyknosed Nuclei (%)” value [2] was 5% and the “Population Tubulin-Different-Phenotype (%)” value [2] was 14%. The “Total Cell Count” value [2] was 1750, the “Population Apoptotic (%)” value [3] was 21% and the “Population Fragmented Nuclei (%)” value [3] was 13%. The “Population Healthy Nuclei (%)” value [3] was 73%, the “Population Hoechst High Intensity Objects (%)” value [3] was 13% and the “Population Membrane Permeable-Phenotype (%)” value [3] was 3%. For the same molecule, the “Population Mitochondria Different-Phenotype (%)” value [3] was 2%, the “Population Mitotic Cells (%)” value [3] was 78% and the “Population Normal (%)” value [3] was 86%. For the same molecule, the “Population Pyknosed Nuclei (%)” value [3] was 12%, the “Population Tubulin-Different-Phenotype (%)” value [3] was 1% and the “Total Cell Count” value [3] was 751. The “Population Apoptotic (%)” value [4] was 11%, the “Population Fragmented Nuclei (%)” value [4] was 9% and the “Population Healthy Nuclei (%)” value [4] was 86%. For the same molecule, the “Population Hoechst High Intensity Objects (%)” value [4] was 2%, the “Population Membrane Permeable-Phenotype (%)” value [4] was 0% and the “Population Mitochondria Different-Phenotype (%)” value [4] was 5%. For the same molecule, the “Population Mitotic Cells (%)” value [4] was 88%, the “Population Normal (%)” value [4] was 97% and the “Population Pyknosed Nuclei (%)” value [4] was 4%. The “Population Tubulin-Different-Phenotype (%)” value [4] was 2%, the “Total Cell Count” value [4] was 1952 and the “Population Apoptotic (%)” value [5] was 28%. For the same molecule, the “Population Fragmented Nuclei (%)” value [5] was 13%, the “Population Healthy Nuclei (%)” value [5] was 78% and the “Population Hoechst High Intensity Objects (%)” value [5] was 7%. The “Population Membrane Permeable-Phenotype (%)” value [5] was 7%, the “Population Mitotic Cells (%)” value [5] was 71% and the “Population Normal (%)” value [5] was 92%. For the same molecule, the “Population Pyknosed Nuclei (%)” value [5] was 7%, the “Population Tubulin-Different-Phenotype (%)” value [5] was 9% and the “Total Cell Count” value [5] was 803. For the same molecule, the “Population Apoptotic (%)” value [6] was 3%, the “Population Fragmented Nuclei (%)” value [6] was 20% and the “Population Healthy Nuclei (%)” value [6] was 77%. The “Population Hoechst High Intensity Objects (%)” value [6] was 5%, the “Population Membrane Permeable-Phenotype (%)” value [6] was 8% and the “Population Mitochondria Different-Phenotype (%)” value [6] was 3%. For the same molecule, the “Population Mitotic Cells (%)” value [6] was 96%, the “Population Normal (%)” value [6] was 94% and the “Population Pyknosed Nuclei (%)” value [6] was 2%. For the same molecule, the “Population Tubulin-Different-Phenotype (%)” value [6] was 24%, the “Total Cell Count” value [6] was 2555 and the “Population Apoptotic (%)” value [7] was 15%. For the same molecule, the “Population Fragmented Nuclei (%)” value [7] was 14%, the “Population Healthy Nuclei (%)” value [7] was 78% and the “Population Hoechst High Intensity Objects (%)” value [7] was 6%. The “Population Membrane Permeable-Phenotype (%)” value [7] was 5%, the “Population Mitochondria Different-Phenotype (%)” value [7] was 2% and the “Population Mitotic Cells (%)” value [7] was 84%. The “Population Normal (%)” value [7] was 93%, the “Population Pyknosed Nuclei (%)” value [7] was 6% and the “Population Tubulin-Different-Phenotype (%)” value [7] was 3%. For the same molecule, the “Total Cell Count” value [7] was 975, the “Population Apoptotic (%)” value [8] was 3% and the “Population Fragmented Nuclei (%)” value [8] was 29%. For the same molecule, the “Population Healthy Nuclei (%)” value [8] was 68%, the “Population Hoechst High Intensity Objects (%)” value [8] was 3% and the “Population Membrane Permeable-Phenotype (%)” value [8] was 3%. For the same molecule, the “Population Mitochondria Different-Phenotype (%)” value [8] was 1%, the “Population Mitotic Cells (%)” value [8] was 96% and the “Population Normal (%)” value [8] was 96%. For the same molecule, the “Population Pyknosed Nuclei (%)” value [8] was 1%, the “Population Tubulin-Different-Phenotype (%)” value [8] was 4% and the “Total Cell Count” value [8] was 3379.
